Experimental data reported in ChEMBL document CHEMBL4689842, “EUbOPEN Chemogenomics Library wave 1” (2021).

Columns and labels:
Format in all cases: toxicity, cell-based
[1] = tested on: U2OS; assay: Incucyte cell viability with U2OS; settings: human, 10 µM, compound concentration 10 uM; also: filed as whole numbers so only -1 and 0 and 1 occur
[2] = tested on: Fibroblast; assay: Incucyte cell viability with human fibroblast; settings: 10 µM, compound concentration 10 uM; also: filed as whole numbers so only -1 and 0 and 1 occur
[3] = tested on: Fibroblast; assay: Multiplex assay against human fibroblast
Method in brief: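 Compound was added to live cells that had been stained at seeding with Hoechst33342, BioTracker Green Microtubule Cytoskeleton Dye, MitoTracker Red and Annexin V Alexa Fluor 680, and imaging followed on a CQ1 microscope at 37°C and 5% CO2. CellPathfinder machine-learning gating divided cells into Hoechst high-intensity objects or normal cells, normal cells into healthy, pyknosed or fragmented nuclei, and pyknosed cells into mitotic or apoptotic. Tubulin, mitochondrial-mass and membrane-permeability phenotypes are per cents of healthy-nucleus cells.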

[4] = 6 h, replicate number 1, timepoint 6 hours
[5] = 12 h, replicate number 1, timepoint 12 hours
[6] = 18 h, replicate number 1, timepoint 18 hours
[7] = 24 h, replicate number 1, timepoint 24 hours
[8] = 12 h, 1 µM, compound concentration 1 uM, replicate 1
[9] = 12 h, 1 µM, compound concentration 1 uM, replicate 2
[10] = 12 h, 10 µM, compound concentration 10 uM, replicate 1
[11] = 12 h, 10 µM, compound concentration 10 uM, replicate 2
[12] = 24 h, 1 µM, compound concentration 1 uM, replicate 1
[13] = 24 h, 1 µM, compound concentration 1 uM, replicate 2
[14] = 24 h, 10 µM, compound concentration 10 uM, replicate 1
[15] = 24 h, 10 µM, compound concentration 10 uM, replicate 2
[16] = 48 h, 1 µM, compound concentration 1 uM, replicate 1
[17] = 48 h, 1 µM, compound concentration 1 uM, replicate 2
[18] = 48 h, 10 µM, compound concentration 10 uM, replicate 1
[19] = 48 h, 10 µM, compound concentration 10 uM, replicate 2

CC(=O)c1cc(-c2cc(C(=O)NC3CC3)ccc2C)c2ncccn12
Growth Rate ([1]; 0 h, replicate number 1, timepoint 0 hours): 0
Growth Rate [1, 4]: 0
Growth Rate [1, 5]: 0
Growth Rate [1, 6]: 0
Growth Rate [1, 7]: 0
Growth Rate ([2]; 0 h, replicate number 2, timepoint 0 hours): 1
Growth Rate [2, 4]: 0
Growth Rate [2, 5]: 0
Growth Rate [2, 6]: 0
Growth Rate [2, 7]: 0
Population Apoptotic (%) [3, 8]: 68%
Population Fragmented Nuclei (%) [3, 8]: 28%
Population Healthy Nuclei (%) [3, 8]: 35%
Population Hoechst High Intensity Objects (%) [3, 8]: 16%
Population Membrane Permeable-Phenotype (%) [3, 8]: 42%
Population Mitochondria Different-Phenotype (%) [3, 8]: 3%
Population Mitotic Cells (%) [3, 8]: 31%
Population Normal (%) [3, 8]: 83%
Population Pyknosed Nuclei (%) [3, 8]: 36%
Population Tubulin-Different-Phenotype (%) [3, 8]: 42%
Total Cell Count [3, 8]: 96
Population Apoptotic (%) [3, 9]: 66%
Population Fragmented Nuclei (%) [3, 9]: 8%
Population Healthy Nuclei (%) [3, 9]: 85%
Population Hoechst High Intensity Objects (%) [3, 9]: 7%
Population Membrane Permeable-Phenotype (%) [3, 9]: 2%
Population Mitochondria Different-Phenotype (%) [3, 9]: 7%
Population Mitotic Cells (%) [3, 9]: 33%
Population Normal (%) [3, 9]: 92%
Population Pyknosed Nuclei (%) [3, 9]: 6%
Population Tubulin-Different-Phenotype (%) [3, 9]: 19%
Total Cell Count [3, 9]: 73
Population Apoptotic (%) [3, 10]: 60%
Population Fragmented Nuclei (%) [3, 10]: 20%
Population Healthy Nuclei (%) [3, 10]: 40%
Population Hoechst High Intensity Objects (%) [3, 10]: 25%
Population Membrane Permeable-Phenotype (%) [3, 10]: 30%
Population Mitochondria Different-Phenotype (%) [3, 10]: 23%
Population Mitotic Cells (%) [3, 10]: 39%
Population Normal (%) [3, 10]: 75%
Population Pyknosed Nuclei (%) [3, 10]: 39%
Population Tubulin-Different-Phenotype (%) [3, 10]: 50%
Total Cell Count [3, 10]: 140
Population Fragmented Nuclei (%) [3, 11]: 11%
Population Healthy Nuclei (%) [3, 11]: 84%
Population Hoechst High Intensity Objects (%) [3, 11]: 4%
Population Membrane Permeable-Phenotype (%) [3, 11]: 3%
Population Mitochondria Different-Phenotype (%) [3, 11]: 8%
Population Mitotic Cells (%) [3, 11]: 40%
Population Normal (%) [3, 11]: 95%
Population Pyknosed Nuclei (%) [3, 11]: 5%
Population Tubulin-Different-Phenotype (%) [3, 11]: 17%
Total Cell Count [3, 11]: 52
Population Apoptotic (%) [3, 12]: 66%
Population Fragmented Nuclei (%) [3, 12]: 25%
Population Healthy Nuclei (%) [3, 12]: 45%
Population Hoechst High Intensity Objects (%) [3, 12]: 15%
Population Membrane Permeable-Phenotype (%) [3, 12]: 51%
Population Mitochondria Different-Phenotype (%) [3, 12]: 7%
Population Mitotic Cells (%) [3, 12]: 33%
Population Normal (%) [3, 12]: 84%
Population Pyknosed Nuclei (%) [3, 12]: 29%
Population Tubulin-Different-Phenotype (%) [3, 12]: 43%
Total Cell Count [3, 12]: 108
Population Apoptotic (%) [3, 13]: 0%
Population Fragmented Nuclei (%) [3, 13]: 3%
Population Healthy Nuclei (%) [3, 13]: 91%
Population Hoechst High Intensity Objects (%) [3, 13]: 4%
Population Membrane Permeable-Phenotype (%) [3, 13]: 3%
Population Mitochondria Different-Phenotype (%) [3, 13]: 9%
Population Mitotic Cells (%) [3, 13]: 100%
Population Normal (%) [3, 13]: 95%
Population Pyknosed Nuclei (%) [3, 13]: 5%
Population Tubulin-Different-Phenotype (%) [3, 13]: 12%
Total Cell Count [3, 13]: 70
Population Apoptotic (%) [3, 14]: 57%
Population Fragmented Nuclei (%) [3, 14]: 21%
Population Healthy Nuclei (%) [3, 14]: 47%
Population Hoechst High Intensity Objects (%) [3, 14]: 15%
Population Membrane Permeable-Phenotype (%) [3, 14]: 24%
Population Mitochondria Different-Phenotype (%) [3, 14]: 9%
Population Mitotic Cells (%) [3, 14]: 42%
Population Normal (%) [3, 14]: 84%
Population Pyknosed Nuclei (%) [3, 14]: 31%
Population Tubulin-Different-Phenotype (%) [3, 14]: 65%
Total Cell Count [3, 14]: 151
Population Apoptotic (%) [3, 15]: 48%
Population Fragmented Nuclei (%) [3, 15]: 11%
Population Healthy Nuclei (%) [3, 15]: 63%
Population Hoechst High Intensity Objects (%) [3, 15]: 2%
Population Membrane Permeable-Phenotype (%) [3, 15]: 8%
Population Mitochondria Different-Phenotype (%) [3, 15]: 12%
Population Mitotic Cells (%) [3, 15]: 51%
Population Normal (%) [3, 15]: 97%
Population Pyknosed Nuclei (%) [3, 15]: 24%
Population Tubulin-Different-Phenotype (%) [3, 15]: 18%
Total Cell Count [3, 15]: 62
Population Apoptotic (%) [3, 16]: 42%
Population Fragmented Nuclei (%) [3, 16]: 40%
Population Healthy Nuclei (%) [3, 16]: 46%
Population Hoechst High Intensity Objects (%) [3, 16]: 10%
Population Membrane Permeable-Phenotype (%) [3, 16]: 34%
Population Mitochondria Different-Phenotype (%) [3, 16]: 2%
Population Mitotic Cells (%) [3, 16]: 57%
Population Normal (%) [3, 16]: 89%
Population Pyknosed Nuclei (%) [3, 16]: 13%
Population Tubulin-Different-Phenotype (%) [3, 16]: 20%
Total Cell Count [3, 16]: 119
Population Apoptotic (%) [3, 17]: 33%
Population Fragmented Nuclei (%) [3, 17]: 30%
Population Healthy Nuclei (%) [3, 17]: 66%
Population Hoechst High Intensity Objects (%) [3, 17]: 7%
Population Membrane Permeable-Phenotype (%) [3, 17]: 12%
Population Mitochondria Different-Phenotype (%) [3, 17]: 1%
Population Mitotic Cells (%) [3, 17]: 66%
Population Normal (%) [3, 17]: 92%
Population Pyknosed Nuclei (%) [3, 17]: 3%
Population Tubulin-Different-Phenotype (%) [3, 17]: 32%
Total Cell Count [3, 17]: 101
Population Apoptotic (%) [3, 18]: 52%
Population Fragmented Nuclei (%) [3, 18]: 30%
Population Healthy Nuclei (%) [3, 18]: 51%
Population Hoechst High Intensity Objects (%) [3, 18]: 17%
Population Membrane Permeable-Phenotype (%) [3, 18]: 27%
Population Mitochondria Different-Phenotype (%) [3, 18]: 6%
Population Mitotic Cells (%) [3, 18]: 47%
Population Normal (%) [3, 18]: 82%
Population Pyknosed Nuclei (%) [3, 18]: 17%
Population Tubulin-Different-Phenotype (%) [3, 18]: 45%
Total Cell Count [3, 18]: 145
Population Apoptotic (%) [3, 19]: 75%
Population Fragmented Nuclei (%) [3, 19]: 26%
Population Healthy Nuclei (%) [3, 19]: 69%
Population Hoechst High Intensity Objects (%) [3, 19]: 9%
Population Membrane Permeable-Phenotype (%) [3, 19]: 16%
Population Mitochondria Different-Phenotype (%) [3, 19]: 8%
Population Mitotic Cells (%) [3, 19]: 25%
Population Normal (%) [3, 19]: 90%
Population Pyknosed Nuclei (%) [3, 19]: 4%
Population Tubulin-Different-Phenotype (%) [3, 19]: 35%
Total Cell Count [3, 19]: 107
